Measured values from ChEMBL document CHEMBL1126279, “Antiallergic and cytoprotective activity of new N-phenylbenzamido acid derivatives” (1992).
Active and inactive are the calls of the source. The calls are words filed in the database; no cut-off is given here.

Legend:
Rattus norvegicus [1] = assay: Antiallergic activity against rat passive cutaneous anaphylaxis (PCA) reaction induced by 25 mg/kg of ovalbumin given iv (bolus).; type: functional; conditions: read-out: ID50 (the source's name)
Rattus norvegicus [2] = assay: Cytoprotective activity against ethanol-induced gastric lesions in male conscious rats; type: functional; conditions: Stomach, read-out: ID50 (the source's name)
Method in brief: (§1)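 Male rats (140–160 g) were fasted 24 h with water allowed. Lesions were induced by 1.5 mL oral absolute ethanol. Drugs were given iv (5 mL/kg) as sodium salt in saline, 15 min before. Stomachs were scored blind at 1 h for necrotic lesion length categories and counts (lesion index). Each agent was given at ≥3 doses, groups of five. % effect vs control was computed, and ID50 came from log-dose regression.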

Rattus norvegicus [3] = species: Rattus norvegicus; assay: Compound was evaluated for antiallergic activity against rat passive cutaneous anaphylaxis (PCA); type: functional; conditions: read-out: ID50 (the source's name)
Method in brief: (§2)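 IgE antiserum was raised in male Sprague-Dawley rats by im ovalbumin (25 mg) in Bordetella pertussis suspension, and sera were pooled 14 days later. Naive young rats received 0.05 mL antiserum intradermally at two back sites. After 24 h they were challenged iv with saline containing egg albumin plus Evans blue and killed 30 min later to measure wheal axes. Compounds were given as sodium salt in saline, im, 15 min pre-challenge, at ≥3 doses (n ≥ 15). ID50 was derived by log-dose regression with p = 0.05 fiducial limits.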

Rattus norvegicus [4] = species: Rattus norvegicus; assay: Inhibition of rat passive cutaneous anaphylaxis reaction; Inactive.; type: functional, organism-based; method in brief: as §2
Rattus norvegicus [5] = assay: Cytoprotective activity against ethanol-induced gastric lesions in male conscious rats; Inactive.; type: functional, organism-based; conditions: Stomach; method in brief: as §1
Rattus norvegicus [6] = assay: Antiallergic activity against rat passive cutaneous anaphylaxis (PCA) reaction induced by 25 mg/kg of ovalbumin given iv(bolus); type: functional; conditions: read-out: ID50 (the source's name)
Rattus norvegicus [7] = assay: Compound was evaluated for cytoprotective activity against sodium chloride-induced gastric lesions in male conscious rats; type: functional; conditions: Stomach, read-out: ID50 (the source's name)
Method in brief: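 Male rats (140–160 g) were fasted 24 h. Lesions were induced by oral 1.5 mL/animal 25% (w/v) NaCl. Drugs were given iv (5 mL/kg) 15 min before. Stomachs were scored blind at 1 h by lesion index, and % effect vs control was calculated. Some agents were given at five dose levels in groups of five; others in duplicate at 30 and 100 mg/kg. ID50 came from log-dose regression.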

Rattus norvegicus [8] = assay: Compound was evaluated for cytoprotective activity against glucose-induced gastric lesions in male conscious rats; type: functional; conditions: Stomach, read-out: ID50 (the source's name)
Method in brief: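 Male rats (180–200 g) were fasted 24 h, then fed solely an aqueous glucose liquid meal. Drugs were given sc twice daily for 9 days. Lesions were scored by number of necrotic lesions and extent of impaired rumen area, and % effect vs control was calculated. Agents were given at four dose levels in groups of five in duplicate, or in duplicate at 100 mg/kg.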

Rattus norvegicus [9] = assay: Compound was evaluated for cytoprotective activity against acetic acid-induced gastric lesions in male conscious rats; type: functional; conditions: Stomach, read-out: ID50 (the source's name)
Method in brief: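 Under ether anesthesia, 50 µL of 30% acetic acid was injected into the gastric submucosa of fasted male rats (140–160 g). Drugs were given im at −0.5, 4 and 21 h. […] Agents were given at five dose levels in groups of five, or in duplicate at 100 mg/kg.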

SMILES	ED50 (Rattus norvegicus [1]) [mg/kg]	ED50 (Rattus norvegicus [2]) [mg/kg]	ID50 (Rattus norvegicus [4])	ID50 (Rattus norvegicus [5])	other results
O=C(Nc1ccc(-c2nn[nH]n2)cc1)c1cccc(-c2nn[nH]n2)c1	0.05	0.6	–	–	–
CCCc1ccc(C(=O)Nc2cc(C(=O)O)cc(C(=O)O)c2)cc1	–	94.2	–	–	ED50 (Rattus norvegicus [3]): 6.7 mg/kg
O=C(O)c1cc(NC(=O)c2cccc(Cl)c2)cc(C(=O)O)c1	–	–	inactive	inactive	–
O=C(Nc1ccc(C(=O)O)c(C(=O)O)c1)c1ccc([N+](=O)[O-])cc1	13.2	–	–	inactive	–
CCCc1c2oc(C(=O)O)cc(=O)c2cc2c(=O)cc(C(=O)O)n(CC)c12 [NEDOCROMIL]	1.3	–	–	inactive	–
CN(C(=O)c1ccc(-c2nn[nH]n2)cc1)c1ccc(-c2nn[nH]n2)cc1	3.8	60	–	–	–
O=C(O)c1ccc(C(=O)Nc2cc(C(=O)O)cc(C(=O)O)c2)cc1	2.1	32.2	–	–	–
N#Cc1ccc(NC(=O)c2ccc(C(=O)O)cc2)cc1	–	–	inactive	inactive	–
COc1ccc(C(=O)Nc2cc(C(=O)O)cc(C(=O)O)c2)cc1	–	–	inactive	inactive	–
N#Cc1ccc(C(=O)Nc2cccc(C(=O)O)c2)cc1	–	–	inactive	inactive	–
N#Cc1ccc(C(=O)Nc2ccc(C(=O)O)c(C(=O)O)c2)cc1	10.1	–	–	inactive	–
O=C(O)c1cc(NC(=O)c2ccc(-c3nn[nH]n3)cc2)cc(C(=O)O)c1	1.2	8.2	–	–	–
O=C(O)c1cc(NC(=O)c2ccc(Cl)cc2Cl)cc(C(=O)O)c1	–	103	inactive	–	–
O=C(Nc1cccc(-c2nn[nH]n2)c1)c1cccc(-c2nn[nH]n2)c1	1.6	15.8	–	–	–
O=C(O)c1cc(NC(=O)c2ccc(C(F)(F)F)cc2)cc(C(=O)O)c1	–	–	inactive	inactive	–
CCCCc1ccc(C(=O)Nc2cc(C(=O)O)cc(C(=O)O)c2)cc1	12.3	91.9	–	–	–
COc1ccc(/C=C/C(=O)Nc2ccccc2C(=O)O)cc1OC [TRANILAST]	3.6	–	–	inactive	–
NC(=O)c1ccc(NC(=O)c2ccc(-c3nn[nH]n3)cc2)cc1	2	33	–	–	–
O=C(Nc1ccccc1-c1nn[nH]n1)c1ccc(-c2nn[nH]n2)cc1	1.5	6.1	–	–	–
COc1cc(OC)cc(C(=O)Nc2cc(C(=O)O)cc(C(=O)O)c2)c1	–	108	inactive	–	–
O=C(O)c1ccc(NC(=O)c2ccc(-c3nn[nH]n3)cc2)cc1	2.3	3.5	–	–	–
N#Cc1cccc(C(=O)Nc2cc(C(=O)O)cc(C(=O)O)c2)c1	5	140	–	–	–
O=C(Nc1ccccc1)c1cccc(-c2nn[nH]n2)c1	4.5	38.1	–	–	–
N#Cc1ccc(NC(=O)c2ccc(-c3nn[nH]n3)cc2)cc1	1.2	19.7	–	–	–
N#Cc1ccc(C(=O)Nc2cc(C(=O)O)ccc2C(=O)O)cc1	1.5	26.8	–	–	–
O=C(Nc1ccccc1)c1ccc(-c2nn[nH]n2)cc1	8.4	40	–	–	–

SMILES	ED50 (Rattus norvegicus [1]) [mg/kg]	ED50 (Rattus norvegicus [2]) [mg/kg]	ID50 (Rattus norvegicus [4])	ID50 (Rattus norvegicus [5])	other results
O=C(O)c1cc(NC(=O)c2ccccc2)cc(C(=O)O)c1	–	–	inactive	inactive	–
N#Cc1ccc(C(=O)Nc2ccc(-c3nn[nH]n3)cc2)cc1	2.4	54.4	–	–	–
N#Cc1ccc(C(=O)Nc2cc(C(N)=O)cc(C(=O)O)c2)cc1	5.7	87.2	–	–	–
O=C(Nc1cccc(-c2nn[nH]n2)c1)c1ccc(-c2nn[nH]n2)cc1	0.03	1.1	–	–	–
Cc1ccc(C(=O)Nc2cc(C(=O)O)cc(C(=O)O)c2)cc1	–	–	inactive	inactive	–
O=C(Nc1ccccc1-c1nn[nH]n1)c1cccc(-c2nn[nH]n2)c1	–	9.7	–	–	ED50 (Rattus norvegicus [6]): 1.4 mg/kg
COc1ccc(C(=O)Nc2cc(C(=O)O)cc(C(=O)O)c2)cc1OC	–	116	inactive	–	–
N#Cc1ccc(C(=O)Nc2ccc(C(=O)O)cc2)cc1	–	–	inactive	inactive	–
O=C([O-])c1cc(=O)c2c(OCC(O)COc3cccc4oc(C(=O)[O-])cc(=O)c34)cccc2o1.[Na+].[Na+] [CROMOLYN SODIUM]	1.5	50.8	–	–	–
O=C(O)c1ccc(NC(=O)c2ccc([N+](=O)[O-])cc2)cc1	–	–	inactive	inactive	–
O=C(O)c1cc(NC(=O)c2ccc(O)cc2)cc(C(=O)O)c1	–	–	inactive	inactive	–
O=C(O)c1ccc(NC(=O)c2ccc(C(=O)O)cc2)cc1	25.4	54.3	–	–	–
COc1cc(C(=O)Nc2cc(C(=O)O)cc(C(=O)O)c2)cc(OC)c1OC	–	–	inactive	inactive	–
O=C(Nc1ccc(-c2nnn[nH]2)cc1)c1ccc(-c2nnn[nH]2)cc1 [ANDOLAST]	–	2.5	–	–	ED50 (Rattus norvegicus [7]): 18.2 mg/kg; ED50 (Rattus norvegicus [8]): 23.9 mg/kg; ED50 (Rattus norvegicus [6]): 0.09 mg/kg; ED50 (Rattus norvegicus [9]): 9.4 mg/kg
O=C(O)c1cc(NC(=O)c2ccc([N+](=O)[O-])cc2)cc(C(=O)O)c1	9.8	61.1	–	–	–
N#Cc1ccc(C(=O)Nc2cc(CO)cc(C(=O)O)c2)cc1	–	–	inactive	inactive	–
O=C(O)c1cc(NC(=O)c2ccc(O)c(O)c2)cc(C(=O)O)c1	–	–	inactive	inactive	–
N#Cc1ccc(C(=O)Nc2ccc(C(=O)O)cc2C(=O)O)cc1	19.5	66.3	–	–	–
N#Cc1ccc(C(=O)Nc2cccc(C(=O)O)c2C(=O)O)cc1	15.8	135	–	–	–
O=C(O)c1cc(NC(=O)c2cc(O)cc(O)c2)cc(C(=O)O)c1	–	90.2	inactive	–	–
N#Cc1ccc(C(=O)Nc2cccc(-c3nn[nH]n3)c2)cc1	–	21.4	inactive	–	–
N#Cc1ccc(C(=O)Nc2cc(C(=O)O)cc(C(=O)O)c2)cc1	1.7	32.1	–	–	–
O=C(O)c1ccc(C(=O)O)c(NC(=O)c2ccc(-c3nn[nH]n3)cc2)c1	1.2	31.1	–	–	–
O=C(O)c1cc(NC(=O)c2ccc(Cl)cc2)cc(C(=O)O)c1	–	97.3	inactive	–	–
CCCOc1ccc(C(=O)Nc2cc(C(=O)O)cc(C(=O)O)c2)cc1	–	78	inactive	–	–
